Assay results from ChEMBL document CHEMBL1629437, “A novel PET marker for in vivo quantification of myelination” (Bioorg Med Chem, 2010).
Active and inactive are the calls of the source.

What was measured:
[1] = tested on: Brain; test: Biodistribution in Swiss-Webster mouse brain at 3.7 MBq, iv after 60 mins; type: ADME, organism-based; settings: in vivo, 1 h
In short: (§1)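 [11C]MeDAS, up to 3.7 MBq (100 μCi), was injected into the tail vein of Swiss-Webster mice (20-25 g). Brains were removed at 5, 30 and 60 min, weighed and gamma-counted. Decay-corrected uptake is given as %ID/organ, n = 3, mean ± SD.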

[2] = Drug uptake in Swiss-Webster mouse corpus callosum at 111 MBq, iv after 20 mins by magnetic resonance imaging analysis; type: ADME, organism-based; settings: in vivo
[3] = tested on: Brain; test: Drug uptake in Plp-Akt-DD transgenic mouse brain at 7.4 MBq, iv after 90 mins by microPET imaging analysis; settings: in vivo, 1.5 h
[4] = tested on: Intestine; test: Biodistribution in Swiss-Webster mouse intestine at 3.7 MBq, iv after 60 mins; type: ADME, organism-based; settings: in vivo, 1 h
In short: (§2)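 About 3.7 MBq (100 μCi) of [11C]MeDAS was given by tail vein to Swiss-Webster mice, which were euthanized by cardiac excision at 5, 30 and 60 min. Heart, liver, spleen, lung, kidney, stomach and intestine were removed and counted in an automatic gamma well-counter. Results are %ID/organ, n = 3, mean ± SD.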

[5] = tested on: Intestine; test: Biodistribution in Swiss-Webster mouse intestine at 3.7 MBq, iv after 5 mins; type: ADME, organism-based; settings: in vivo; in short: as §2
[6] = tested on: Stomach; test: Biodistribution in Swiss-Webster mouse stomach at 3.7 MBq, iv after 30 mins; type: ADME, organism-based; settings: in vivo, 0.5 h; in short: as §2
[7] = Octanol-water partition coefficient, log P of the compound at pH 7.4; type: physicochemical
In short: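 [11C]MeDAS (about 500,000 cpm, >98% radiochemical purity) was partitioned between n-octanol and phosphate buffer (pH 7.40) by vortexing 3 min at room temperature, then centrifuged at 3500 rpm for 5 min. The octanol layer was re-partitioned until values were consistent. logP = log of cpm/g octanol over cpm/g buffer, in triplicate.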

[8] = tested on: Stomach; test: Biodistribution in Swiss-Webster mouse stomach at 3.7 MBq, iv after 60 mins; type: ADME, organism-based; settings: in vivo, 1 h; in short: as §2
[9] = tested on: Heart; test: Biodistribution in Swiss-Webster mouse heart at 3.7 MBq, iv after 60 mins; type: ADME, organism-based; settings: in vivo, 1 h; in short: as §2
[10] = Drug uptake in Plp-Akt-DD transgenic mouse corpus callosum 7.4 MBq, iv after 90 mins by microPET imaging analysis; settings: in vivo, 1.5 h
[11] = Drug uptake in Swiss-Webster mouse corpus callosum at 111 MBq, iv; settings: in vivo
[12] = tested on: Heart; test: Biodistribution in Swiss-Webster mouse heart at 3.7 MBq, iv after 30 mins; type: ADME, organism-based; settings: in vivo, 0.5 h; in short: as §2
[13] = tested on: Kidney; test: Biodistribution in Swiss-Webster mouse kidney at 3.7 MBq, iv after 30 mins; type: ADME, organism-based; settings: in vivo, 0.5 h; in short: as §2
[14] = tested on: Lung; test: Biodistribution in Swiss-Webster mouse lung at 3.7 MBq, iv after 60 mins; type: ADME, organism-based; settings: in vivo, 1 h; in short: as §2
[15] = tested on: Lung; test: Biodistribution in Swiss-Webster mouse lung at 3.7 MBq, iv after 5 mins; type: ADME, organism-based; settings: in vivo; in short: as §2
[16] = tested on: Liver; test: Biodistribution in Swiss-Webster mouse liver at 3.7 MBq, iv after 60 mins; type: ADME, organism-based; settings: in vivo, 1 h; in short: as §2
[17] = tested on: Intestine; test: Biodistribution in Swiss-Webster mouse intestine at 3.7 MBq, iv after 30 mins; type: ADME, organism-based; settings: in vivo, 0.5 h; in short: as §2
[18] = tested on: Brain; test: Biodistribution in Swiss-Webster mouse brain at 3.7 MBq, iv after 5 mins; type: ADME, organism-based; settings: in vivo; in short: as §1
[19] = tested on: Brain; test: Drug uptake in Swiss-Webster mouse brain at 111 MBq, iv after 20 mins by autoradiography; type: ADME, organism-based; settings: in vivo
[20] = tested on: Kidney; test: Biodistribution in Swiss-Webster mouse kidney at 3.7 MBq, iv after 60 mins; type: ADME, organism-based; settings: in vivo, 1 h; in short: as §2
[21] = tested on: Heart; test: Biodistribution in Swiss-Webster mouse heart at 3.7 MBq, iv after 5 mins; type: ADME, organism-based; settings: in vivo; in short: as §2
[22] = tested on: Stomach; test: Biodistribution in Swiss-Webster mouse stomach at 3.7 MBq, iv after 5 mins; type: ADME, organism-based; settings: in vivo; in short: as §2
[23] = tested on: Spleen; test: Biodistribution in Swiss-Webster mouse spleen at 3.7 MBq, iv after 60 mins; type: ADME, organism-based; settings: in vivo, 1 h; in short: as §2
[24] = Drug uptake in Swiss-Webster mouse corpus callosum at 111 MBq, iv after 20 mins by magnetic resonance imaging analysis in presence of BDB; type: ADME, organism-based; settings: in vivo
[25] = tested on: Brain; test: Biodistribution in Swiss-Webster mouse brain at 3.7 MBq, iv after 30 mins; type: ADME, organism-based; settings: in vivo, 0.5 h; in short: as §1
[26] = tested on: Spleen; test: Biodistribution in Swiss-Webster mouse spleen at 3.7 MBq, iv after 30 mins; type: ADME, organism-based; settings: in vivo, 0.5 h; in short: as §2
[27] = tested on: Kidney; test: Biodistribution in Swiss-Webster mouse kidney at 3.7 MBq, iv after 5 mins; type: ADME, organism-based; settings: in vivo; in short: as §2
[28] = tested on: Liver; test: Biodistribution in Swiss-Webster mouse liver at 3.7 MBq, iv after 30 mins; type: ADME, organism-based; settings: in vivo, 0.5 h; in short: as §2
[29] = tested on: Liver; test: Biodistribution in Swiss-Webster mouse liver at 3.7 MBq, iv after 5 mins; type: ADME, organism-based; settings: in vivo; in short: as §2
[30] = tested on: Lung; test: Biodistribution in Swiss-Webster mouse lung at 3.7 MBq, iv after 30 mins; type: ADME, organism-based; settings: in vivo, 0.5 h; in short: as §2
[31] = tested on: Spleen; test: Biodistribution in Swiss-Webster mouse spleen at 3.7 MBq, iv after 5 mins; type: ADME, organism-based; settings: in vivo; in short: as §2
[32] = tested on: Mus musculus; test: In vivo binding affinity to myelin sheath in Plp-Akt-DD transgenic mouse corpus callosum at 25 mg/kg, iv after 30 mins by fluorescent microscopic analysis; type: functional, organism-based; design: dose 25 mg/kg; settings: tested as the 11C-labelled form
In short: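 Anesthetized Plp-Akt-DD mice and control littermates received MeDAS, 25 mg/kg (about 0.5 mg), by tail vein. After 30 min they were perfused with saline and then 4% PFA. Brains were postfixed overnight, cryoprotected in 30% sucrose and cut into 10 μm cryosections. Sections were imaged directly by fluorescence microscopy, with Black-Gold staining done for comparison.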

[33] = species: Mus musculus; test: Binding affinity to myelin sheath in Plp-Akt-DD transgenic mouse corpus callosum by fluorescence assay; type: tissue-based
In short: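 Perfusion-fixed (4% PFA) brains from Plp-Akt-DD mice and wild-type SWR/J littermates (5 months old) were cut into 10 μm coronal cryosections and stained in vitro with 10 μM MeDAS. Fluorescence was imaged in the corpus callosum from the midline to below the apex of the cingulum, 8 images per mouse, 20× objective. Images were thresholded against Black-Gold reactivity and intensity was expressed relative to WT set at 100. n = 4, unpaired Student's t-test.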

[34] = species: Mus musculus; test: Binding affinity to myelin sheath in Plp-Akt-DD transgenic mouse corpus callosum at 10 uM after 20 mins; type: tissue-based; settings: tested as the 11C-labelled form

[11CH3]Nc1ccc(/C=C/c2ccc(N)cc2)cc1
Drug uptake [1]: 1.37 %ID | Drug uptake [2]: Active | Drug uptake [3]: Active | Drug uptake [4]: 1.74 %ID | Drug uptake [5]: 0.42 %ID | Drug uptake [6]: 0.67 %ID | logD [7]: 2.25 | Drug uptake [8]: 1.21 %ID | Drug uptake [9]: 0.75 %ID | Drug uptake [10]: Active | Drug uptake [11]: Active | Drug uptake [12]: 0.33 %ID | Drug uptake [13]: 2 %ID | Drug uptake [14]: 1.2 %ID | Drug uptake [15]: 0.85 %ID | Drug uptake [16]: 7.75 %ID | Drug uptake [17]: 0.65 %ID | Drug uptake [18]: 2.56 %ID | Drug uptake [19]: Active | Drug uptake [20]: 1.78 %ID | Drug uptake [21]: 0.4 %ID | Drug uptake [22]: 1 %ID | Drug uptake [23]: 0.9 %ID | Drug uptake [24]: Not Active | Drug uptake [25]: 1.05 %ID | Drug uptake [26]: 0.39 %ID | Drug uptake [27]: 2.69 %ID | Drug uptake [28]: 10.83 %ID | Drug uptake [29]: 15.86 %ID | Drug uptake [30]: 0.76 %ID | Drug uptake [31]: 0.28 %ID

CNc1ccc(/C=C/c2ccc(N)cc2)cc1
Drug uptake [32]: Active | Drug uptake [33]: Active | Drug uptake [34]: Active
